Experimental findings from ChEMBL document CHEMBL2331455, “Potent vasorelaxant analogs from chemical modification and biotransformation of isosteviol” (Eur J Med Chem, 2013) are described below.

pEC50: −log10 of the molar value.

The first data set concerns Vero. The experiment in a line: Cytotoxicity against african green monkey Vero cells. Format: cell-based. Particulars: chlorocebus sabaeus.
Turning to `C[C@@]12CC[C@H]3[C@]4(C)CCC[C@@](C)(C(=O)O)[C@H]4C[C@H](O)[C@]3(CC1=O)C2`, the Activity entry is listed as “Non-toxic”.

Another data set concerns Aorta. The experiment in a line: Vasorelaxant activity in Sprague-Dawley rat aorta assessed as reduction of phenylephrine-induced contraction. Format: functional, tissue-based.
Conditions: not given
In short, it runs like this:
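Aortic rings held in HPSS (140 mM NaCl, 5 mM KCl, 2 mM CaCl2, 1 mM MgCl2, 5 mM HEPES, 11 mM glucose, pH 7.4) and equilibrated 2 h with several buffer changes. Isometric force changes were recorded continuously. Acetylcholine served as positive control.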
For the molecule `CC(=O)O[C@@H]1C[C@]23CC[C@H]4[C@@](C)(CCC[C@@]4(C)C(=O)O)[C@@H]2CC[C@@]1(C)C3`, the pEC50 is 8.31.

Consider `C[C@@]12CC[C@H]3[C@]4(C)CCC[C@@](C)(C(=O)O)[C@H]4C[C@H](O)[C@]3(C[C@H]1O)C2`, for which the pEC50 was 7.38. For `C[C@@]12CC[C@H]3[C@]4(C)CCC[C@@](C)(C(=O)O)[C@H]4C[C@@H](O)[C@]3(C[C@H]1O)C2`, the negative logarithm of the EC50 (pEC50) was 7.40. For the molecule `C[C@@]12CCC[C@@](C)(C(=O)O)[C@H]1CC[C@@]13C[C@@H](O)[C@@](C)(CC[C@@H]21)[C@@H]3O`, the pEC50 is 6.52. With `CC(=O)O[C@@H]1C[C@@]23C[C@]1(C)CC[C@H]2[C@]1(C)CCC[C@@](C)(C(=O)O)[C@H]1C[C@@H]3O`, the pEC50 was 7.22.

Consider `CC(=O)O[C@@H]1C[C@]23CC[C@H]4[C@@](C)(CCC[C@@]4(C)C(=O)O)[C@@H]2CC[C@@]1(C)[C@@H]3O`, for which the pEC50 was 7.71. The same measure, in the same setting: the value for `C[C@@]12CC[C@@H]3[C@@](CC[C@H]4[C@@]3(C)CCC[C@@]4(C)C(=O)O)(C[C@H]1O)C2` was 7.54.

As to `C[C@@]12CC[C@H]3[C@]4(C)CCC[C@@](C)(C(=O)O)[C@H]4C[C@H](O)[C@]3(CC1=O)C2`, the pEC50 was 8.46. On the same count and under the same terms, the value for `CC(=O)OCC[N+](C)(C)C` [ACETYLCHOLINE IODIDE] was 7.19; that for `C[C@@]12CC[C@@H]3[C@@](CC[C@H]4[C@@]3(C)CCC[C@@]4(C)C(=O)O)(CC1=O)C2` [ISOSTEVIOL] was 7.24.

By pEC50 is commonly meant the EC50 on a negative log10 scale, so that one unit is a factor of ten.
